Laboratory results published in publication PMC3701955 (Bioorganic & medicinal chemistry, 2012).
Where two headings read alike, the source gives them in different places.

How the values were obtained:
rodent OTR = conditions: prairie vole brain sections
[1] = molecular target: T1, human vasopressin receptor V1b (Homo sapiens, UniProt P47901); type: binding; conditions: competition with [3H]-AVP, NIMH PDSP
T1 sequence (P47901 1-424): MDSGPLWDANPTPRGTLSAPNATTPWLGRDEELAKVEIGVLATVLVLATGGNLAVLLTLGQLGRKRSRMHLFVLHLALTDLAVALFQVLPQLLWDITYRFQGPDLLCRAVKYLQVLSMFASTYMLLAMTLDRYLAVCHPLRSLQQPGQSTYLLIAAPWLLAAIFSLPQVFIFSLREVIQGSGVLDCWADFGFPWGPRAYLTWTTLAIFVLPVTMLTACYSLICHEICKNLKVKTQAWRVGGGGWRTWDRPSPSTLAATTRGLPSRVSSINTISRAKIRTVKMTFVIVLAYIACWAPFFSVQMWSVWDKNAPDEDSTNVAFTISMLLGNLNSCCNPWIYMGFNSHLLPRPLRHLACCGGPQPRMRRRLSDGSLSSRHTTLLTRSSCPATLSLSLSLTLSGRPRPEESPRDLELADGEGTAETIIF

human V1aR = human V1aR (Homo sapiens, UniProt P37288); type: binding; conditions: competition with [3H]-AVP, NIMH PDSP
human V1aR, sequence (P37288 whole entry): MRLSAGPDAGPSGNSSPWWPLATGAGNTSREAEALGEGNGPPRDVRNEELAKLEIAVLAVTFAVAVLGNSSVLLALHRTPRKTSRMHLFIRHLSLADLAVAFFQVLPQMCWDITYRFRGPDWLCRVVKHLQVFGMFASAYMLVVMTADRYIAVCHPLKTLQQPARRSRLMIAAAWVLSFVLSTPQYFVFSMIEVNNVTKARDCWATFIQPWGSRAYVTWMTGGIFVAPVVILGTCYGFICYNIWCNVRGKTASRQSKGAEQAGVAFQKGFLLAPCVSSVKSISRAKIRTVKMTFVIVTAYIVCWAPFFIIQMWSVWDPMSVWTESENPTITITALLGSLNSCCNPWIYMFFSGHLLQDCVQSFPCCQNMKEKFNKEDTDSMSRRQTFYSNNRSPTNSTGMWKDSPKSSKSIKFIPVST

[2] = molecular target: human vasopressin receptor V2 (Homo sapiens, UniProt P30518); type: binding; conditions: competition with [3H]-AVP, NIMH PDSP
human vasopressin receptor V2, sequence (P30518 whole entry): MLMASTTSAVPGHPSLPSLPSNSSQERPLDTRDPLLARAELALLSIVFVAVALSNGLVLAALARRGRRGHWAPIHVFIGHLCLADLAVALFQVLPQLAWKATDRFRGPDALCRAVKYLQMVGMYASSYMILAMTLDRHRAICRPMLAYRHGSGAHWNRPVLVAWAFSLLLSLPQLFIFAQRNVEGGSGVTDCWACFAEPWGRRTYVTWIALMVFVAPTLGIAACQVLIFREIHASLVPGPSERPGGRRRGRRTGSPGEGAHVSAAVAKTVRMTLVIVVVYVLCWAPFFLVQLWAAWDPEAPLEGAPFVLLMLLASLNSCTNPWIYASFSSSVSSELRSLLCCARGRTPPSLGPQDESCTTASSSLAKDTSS

human OTR = molecular target: T2, human OTR (Homo sapiens, UniProt P30559); type: binding; conditions: human receptors
T2 sequence (P30559 1-389): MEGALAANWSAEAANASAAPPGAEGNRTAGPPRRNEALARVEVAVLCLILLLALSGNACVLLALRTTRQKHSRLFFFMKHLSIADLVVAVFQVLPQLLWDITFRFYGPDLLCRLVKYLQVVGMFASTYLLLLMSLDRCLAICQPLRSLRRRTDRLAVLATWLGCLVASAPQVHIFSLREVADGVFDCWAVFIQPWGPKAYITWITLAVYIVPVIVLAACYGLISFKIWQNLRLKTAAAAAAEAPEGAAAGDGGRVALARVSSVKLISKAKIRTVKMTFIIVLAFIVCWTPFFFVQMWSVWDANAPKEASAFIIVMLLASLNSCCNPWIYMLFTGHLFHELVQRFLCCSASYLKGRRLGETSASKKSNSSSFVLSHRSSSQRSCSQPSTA

[3] = type: in vivo; conditions: female Sprague–Dawley rats, iv; for Biodistribution of radioactivity in brain region, Amygdala / Biodistribution of radioactivity in brain region, Basal Hypothalamus / Biodistribution of radioactivity in brain region, Cerebellum / Biodistribution of radioactivity in brain region, Dorsal Striatum / Biodistribution of radioactivity in brain region, Remaining Brain / Biodistribution of radioactivity, Blood / Biodistribution of radioactivity, Heart / Biodistribution of radioactivity, Kidney / Biodistribution of radioactivity, Liver / Biodistribution of radioactivity, Lung / Biodistribution of radioactivity, Muscle / Biodistribution of radioactivity, Uterus / Biodistribution of radioactivity, Brain: mean ± SD; for Biodistribution of radioactivity, Brain: total brain
OTR and V1aR = assay: Receptor autoradiography with the radioligand on prairie vole brain slices; type: binding; conditions: 70 pM radioligand
How it was run: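 Prairie vole brains were cut at 20 μm from prefrontal cortex through nucleus accumbens and ventral pallidum, stored at −80 °C, and thawed. Sections were dipped in 0.1% paraformaldehyde/PBS pH 7.4 and rinsed in 50 mM Tris pH 7.4. They were incubated 1 h with 70 pM radioiodinated test compound without competitor, then washed in 50 mM Tris + 2% MgCl2 pH 7.4, air-dried, and exposed to film 72 h. Six animals per study.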

[4] = cited from earlier work

COc1cc(OC2CCN(S(C)(=O)=O)CC2)ccc1CC(=O)N1CCC(N2C(=O)CCc3ccccc32)CC1 [Compound 4, 1-(1-(2-(2-Methoxy-4-((1-(methylsulfonyl)piperidin-4-yl)oxy)phenyl)acetyl)piperidin-4-yl)-3,4-dihydroquinolin-2(1H)-one]
selectivity for the rodent OTR over V1aR (rodent OTR): four times more selective

CS(=O)(=O)N1CCC(Oc2ccc(CC(=O)N3CCC(N4C(=O)CCc5ccccc54)CC3)c(O)c2)CC1 [Compound 13, 1-(1-(2-(2-Hydroxy-4-(1-(methylsulfonyl)piperidin-4-yloxy)phenyl)acetyl)piperidin-4-yl)-3,4-dihydroquinolin-2(1H)-one]
Ki Human V1b [1]: no detectable affinity
Ki Human V1aR (human V1aR): no detectable affinity
Ki Human V2 [2]: no detectable affinity

CS(=O)(=O)N1CCC(Oc2ccc(CC(=O)N3CCC(N4C(=O)CCc5ccccc54)CC3)c(OC/C=C/I)c2)CC1 [Compound 1, (E)-1-(1-(2-(2-(3-Iodoallyloxy)-4-(1-(methylsulfonyl)piperidin-4-yloxy)phenyl)acetyl)piperidin-4-yl)-3,4-dihydroquinolin-2(1H)-one]
potency for the human OTR over V1aR (human OTR): 79 fold

CS(=O)(=O)N1CCC(Oc2ccc(CC(=O)N3CCC(N4C(=O)CCc5ccccc54)CC3)c(OC/C=C\[125I])c2)CC1 [[^125I]2, (Z)-1-(1-(2-(2-(3-[125I] Iodoallyloxy)-4-(1-(methylsulfonyl)piperidin-4-yloxy)phenyl)acetyl)piperidin-4-yl)-3,4-dihydroquinolin-2(1H)-one]
in vivo stability of the radiolabel (thyroid / bone uptake over time) [3]: broken down readily in vivo at the iodine position
Biodistribution of radioactivity in brain region, Amygdala ([3]; 15 min): 0.06 ± 0.01 %ID/g
Biodistribution of radioactivity in brain region, Basal Hypothalamus ([3]; 15 min): 0.04 ± 0.01 %ID/g
Biodistribution of radioactivity in brain region, Cerebellum ([3]; 15 min): 0.03 ± 0.01 %ID/g
Biodistribution of radioactivity in brain region, Dorsal Striatum ([3]; 15 min): 0.03 ± 0.01 %ID/g
Biodistribution of radioactivity in brain region, Remaining Brain ([3]; 15 min): 0.03 ± 0.01 %ID/g
Biodistribution of radioactivity, Blood ([3]; 15 min): 0.22 ± 0.14 %ID/g
Biodistribution of radioactivity, Heart ([3]; 15 min): 0.51 ± 0.41 %ID/g
Biodistribution of radioactivity, Kidney ([3]; 15 min): 0.38 ± 0.20 %ID/g
Biodistribution of radioactivity, Liver ([3]; 15 min): 2.12 ± 1.73 %ID/g
Biodistribution of radioactivity, Lung ([3]; 15 min): 1.79 ± 1.78 %ID/g
Biodistribution of radioactivity, Muscle ([3]; 15 min): 0.10 ± 0.09 %ID/g
Biodistribution of radioactivity, Uterus ([3]; 15 min): 0.22 ± 0.16 %ID/g
Biodistribution of radioactivity, Brain ([3]; 15 min): 0.02 ± 0.01 %ID/g
Biodistribution of radioactivity in brain region, Amygdala ([3]; 30 min): 0.08 ± 0.06 %ID/g
Biodistribution of radioactivity in brain region, Basal Hypothalamus ([3]; 30 min): 0.03 ± 0.01 %ID/g
Biodistribution of radioactivity in brain region, Cerebellum ([3]; 30 min): 0.03 ± 0.01 %ID/g
Biodistribution of radioactivity in brain region, Dorsal Striatum ([3]; 30 min): 0.03 ± 0.01 %ID/g
Biodistribution of radioactivity in brain region, Remaining Brain ([3]; 30 min): 0.02 ± 0.01 %ID/g
Biodistribution of radioactivity, Blood ([3]; 30 min): 0.23 ± 0.23 %ID/g
Biodistribution of radioactivity, Heart ([3]; 30 min): 0.39 ± 0.38 %ID/g
Biodistribution of radioactivity, Kidney ([3]; 30 min): 0.31 ± 0.27 %ID/g
Biodistribution of radioactivity, Liver ([3]; 30 min): 1.91 ± 1.88 %ID/g
Biodistribution of radioactivity, Lung ([3]; 30 min): 1.02 ± 1.13 %ID/g
Biodistribution of radioactivity, Muscle ([3]; 30 min): 0.09 ± 0.08 %ID/g
Biodistribution of radioactivity, Uterus ([3]; 30 min): 0.16 ± 0.16 %ID/g
Biodistribution of radioactivity, Brain ([3]; 30 min): 0.02 ± 0.01 %ID/g
Biodistribution of radioactivity in brain region, Amygdala ([3]; 60 min): 0.06 ± 0.01 %ID/g
Biodistribution of radioactivity in brain region, Basal Hypothalamus ([3]; 60 min): 0.03 ± 0.01 %ID/g
Biodistribution of radioactivity in brain region, Cerebellum ([3]; 60 min): 0.03 ± 0.01 %ID/g
Biodistribution of radioactivity in brain region, Dorsal Striatum ([3]; 60 min): 0.02 ± 0.01 %ID/g
Biodistribution of radioactivity in brain region, Remaining Brain ([3]; 60 min): 0.02 ± 0.01 %ID/g
Biodistribution of radioactivity, Heart ([3]; 60 min): 0.39 ± 0.12 %ID/g
Biodistribution of radioactivity, Kidney ([3]; 60 min): 0.46 ± 0.04 %ID/g
Biodistribution of radioactivity, Liver ([3]; 60 min): 3.01 ± 0.50 %ID/g
Biodistribution of radioactivity, Lung ([3]; 60 min): 0.66 ± 0.32 %ID/g
Biodistribution of radioactivity, Muscle ([3]; 60 min): 0.15 ± 0.03 %ID/g
Biodistribution of radioactivity, Uterus ([3]; 60 min): 0.31 ± 0.08 %ID/g
Biodistribution of radioactivity, Brain ([3]; 60 min): 0.02 ± 0.01 %ID/g
Biodistribution of radioactivity in brain region, Basal Hypothalamus ([3]; 120 min): 0.04 ± 0.01 %ID/g
Biodistribution of radioactivity in brain region, Cerebellum ([3]; 120 min): 0.03 ± 0.01 %ID/g
Biodistribution of radioactivity in brain region, Dorsal Striatum ([3]; 120 min): 0.02 ± 0.01 %ID/g
Biodistribution of radioactivity in brain region, Remaining Brain ([3]; 120 min): 0.02 ± 0.01 %ID/g
Biodistribution of radioactivity, Blood ([3]; 120 min): 0.31 ± 0.17 %ID/g
Biodistribution of radioactivity, Kidney ([3]; 120 min): 0.29 ± 0.15 %ID/g
Biodistribution of radioactivity, Liver ([3]; 120 min): 1.91 ± 1.02 %ID/g
Biodistribution of radioactivity, Lung ([3]; 120 min): 0.41 ± 0.27 %ID/g
Biodistribution of radioactivity, Muscle ([3]; 120 min): 0.10 ± 0.05 %ID/g
Biodistribution of radioactivity, Uterus ([3]; 120 min): 0.22 ± 0.13 %ID/g
Biodistribution of radioactivity, Brain ([3]; 120 min): 0.02 ± 0.01 %ID/g
autoradiographic binding to brain regions (OTR and V1aR): bind to receptors in the NAcc and VP

CS(=O)(=O)N1CCC(Oc2ccc(CC(=O)N3CCC(N4C(=O)CCc5ccccc54)CC3)c(OC/C=C/[125I])c2)CC1 [[^125I]1, (E)-1-(1-(2-(2-(3-[125I]Iodoallyloxy)-4-(1-(methylsulfonyl)piperidin-4-yloxy)phenyl)acetyl)piperidin-4-yl)-3,4-dihy droquinolin-2(1H)-one]
in vivo stability of the radiolabel (thyroid / bone uptake over time) [3]: broken down readily in vivo at the iodine position
Biodistribution of radioactivity in brain region, Amygdala ([3]; 15 min): 0.09 ± 0.02 %ID/g
Biodistribution of radioactivity in brain region, Basal Hypothalamus ([3]; 15 min): 0.08 ± 0.01 %ID/g
Biodistribution of radioactivity in brain region, Cerebellum ([3]; 15 min): 0.08 ± 0.01 %ID/g
Biodistribution of radioactivity in brain region, Remaining Brain ([3]; 15 min): 0.07 ± 0.01 %ID/g
Biodistribution of radioactivity, Blood ([3]; 15 min): 0.58 ± 0.51 %ID/g
Biodistribution of radioactivity, Heart ([3]; 15 min): 0.82 ± 0.70 %ID/g
Biodistribution of radioactivity, Kidney ([3]; 15 min): 0.96 ± 0.84 %ID/g
Biodistribution of radioactivity, Liver ([3]; 15 min): 5.67 ± 5.08 %ID/g
Biodistribution of radioactivity, Lung ([3]; 15 min): 1.86 ± 1.60 %ID/g
Biodistribution of radioactivity, Muscle ([3]; 15 min): 0.28 ± 0.24 %ID/g
Biodistribution of radioactivity, Uterus ([3]; 15 min): 0.43 ± 0.38 %ID/g
Biodistribution of radioactivity in brain region, Amygdala ([3]; 30 min): 0.07 ± 0.03 %ID/g
Biodistribution of radioactivity in brain region, Basal Hypothalamus ([3]; 30 min): 0.06 ± 0.01 %ID/g
Biodistribution of radioactivity, Blood ([3]; 30 min): 0.58 ± 0.07 %ID/g
Biodistribution of radioactivity, Heart ([3]; 30 min): 0.61 ± 0.18 %ID/g
Biodistribution of radioactivity, Kidney ([3]; 30 min): 0.75 ± 0.07 %ID/g
Biodistribution of radioactivity, Liver ([3]; 30 min): 3.90 ± 0.15 %ID/g
Biodistribution of radioactivity, Lung ([3]; 30 min): 1.41 ± 0.72 %ID/g
Biodistribution of radioactivity, Muscle ([3]; 30 min): 0.26 ± 0.02 %ID/g
Biodistribution of radioactivity, Uterus ([3]; 30 min): 0.41 ± 0.07 %ID/g
Biodistribution of radioactivity in brain region, Amygdala ([3]; 60 min): 0.09 ± 0.02 %ID/g
Biodistribution of radioactivity in brain region, Basal Hypothalamus ([3]; 60 min): 0.06 ± 0.01 %ID/g
Biodistribution of radioactivity in brain region, Dorsal Striatum ([3]; 60 min): 0.04 ± 0.01 %ID/g
Biodistribution of radioactivity, Blood ([3]; 60 min): 0.55 ± 0.27 %ID/g
Biodistribution of radioactivity, Heart ([3]; 60 min): 0.54 ± 0.28 %ID/g
Biodistribution of radioactivity, Kidney ([3]; 60 min): 0.69 ± 0.30 %ID/g
Biodistribution of radioactivity, Liver ([3]; 60 min): 3.09 ± 1.34 %ID/g
Biodistribution of radioactivity, Lung ([3]; 60 min): 1.45 ± 1.04 %ID/g
Biodistribution of radioactivity, Muscle ([3]; 60 min): 0.23 ± 0.11 %ID/g
Biodistribution of radioactivity, Uterus ([3]; 60 min): 0.45 ± 0.23 %ID/g
Biodistribution of radioactivity, Brain ([3]; 60 min): 0.04 ± 0.02 %ID/g
Biodistribution of radioactivity in brain region, Amygdala ([3]; 120 min): 0.06 ± 0.01 %ID/g
Biodistribution of radioactivity in brain region, Cerebellum ([3]; 120 min): 0.03 ± 0.01 %ID/g
Biodistribution of radioactivity in brain region, Dorsal Striatum ([3]; 120 min): 0.03 ± 0.01 %ID/g
Biodistribution of radioactivity in brain region, Remaining Brain ([3]; 120 min): 0.03 ± 0.01 %ID/g
Biodistribution of radioactivity, Blood ([3]; 120 min): 0.38 ± 0.14 %ID/g
Biodistribution of radioactivity, Heart ([3]; 120 min): 0.38 ± 0.06 %ID/g
Biodistribution of radioactivity, Kidney ([3]; 120 min): 0.42 ± 0.10 %ID/g
Biodistribution of radioactivity, Liver ([3]; 120 min): 1.81 ± 0.30 %ID/g
Biodistribution of radioactivity, Muscle ([3]; 120 min): 0.14 ± 0.03 %ID/g
Biodistribution of radioactivity, Uterus ([3]; 120 min): 0.30 ± 0.10 %ID/g
Biodistribution of radioactivity, Brain ([3]; 120 min): 0.02 ± 0.01 %ID/g
autoradiographic binding to brain regions (OTR and V1aR): bind to receptors in the NAcc and VP

COc1cc(OC2CCN(C(C)=O)CC2)ccc1C(=O)N1CCC(N2C(=O)OCc3ccccc32)CC1 [Compound L-371257]
brain penetration [4]: very poor brain penetrant
